Screening data from PubChem BioAssay.
A selection: hits, their analogues and other compounds. The true share with any hit is near 1.4%.
CAL PDZ FP-1: blocks peptide binding to human CAL PDZ domain | Q9HD26 | purified CAL PDZ, TMR-peptide fluorescence polarization, 1 h | inhibition, % at 20 µM | hit rate 0.02% among 330,000 | AID 504414;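 active = highest replicate inhibition of at least 40%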;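 also: plate controls were DMSO neutral control wells for no effect and unlabeled competitor peptide control wells for full effect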
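Material: tagged CAL PDZ domain; buffer or medium: 25 mM sodium phosphate pH 7.4, 150 mM NaCl, TCEP, IgG, Thesit; compound dosing: single point, 20 µM; schedule: 1 h incubation at room temperature before polarization reading; measured by: FP readout, S and P plane fluorescence; read-out basis: percent inhibition from loss of millipolarization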
Arrestin-AP2 inh: human beta-arrestin and AP2 interaction inhibition. FITC-arrestin peptide / GST-AP2 beads, flow cytometry; AP2 beta2 appendage carries R879A mutation. inhibition, % at 10 µM. hit rate 0.31% among 340,000. AID 504490;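 active = inhibition above a set limit, near 3 SD of compounds lacking own fluorescence, cut at about 54% in these data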;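 also: plate controls were DMSO wells for no effect and 5 µM unlabelled arrestin peptide for full effect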
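Material – GST-tagged AP2 beta2-adaptin appendage (R879A) on 4 µm glutathione beads · Probe or stimulus – fluorescein-tagged arrestin peptide at 50 nM final · Timing – 12 min plus 1 h, RT · Detection – bead flow cytometry, FITC channel · Read-out basis – inhibition as reduced fluorescein signal on beads, percent · Medium – PBS plus Tween 20 (0.05%) and BSA (0.1%)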
DDE Tn6 FP inh: DD(E)-Tn6 binding inhibition, primary FP screen; hit rate 0.21% among 370,000; Fibrin DD(E) TRITC-Tn6 fluorescence polarization displacement; AID 720509; P02675; inhibition, % at 8.3 µM;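 active = inhibition above a per-campaign cutoff: mean of compounds within control limits plus 3 SD, cut at about 15% in these data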;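 also: 0% = median of all compound wells on the plate and 100% = blocking peptide control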
Target sequence (P02675 whole entry, looked up): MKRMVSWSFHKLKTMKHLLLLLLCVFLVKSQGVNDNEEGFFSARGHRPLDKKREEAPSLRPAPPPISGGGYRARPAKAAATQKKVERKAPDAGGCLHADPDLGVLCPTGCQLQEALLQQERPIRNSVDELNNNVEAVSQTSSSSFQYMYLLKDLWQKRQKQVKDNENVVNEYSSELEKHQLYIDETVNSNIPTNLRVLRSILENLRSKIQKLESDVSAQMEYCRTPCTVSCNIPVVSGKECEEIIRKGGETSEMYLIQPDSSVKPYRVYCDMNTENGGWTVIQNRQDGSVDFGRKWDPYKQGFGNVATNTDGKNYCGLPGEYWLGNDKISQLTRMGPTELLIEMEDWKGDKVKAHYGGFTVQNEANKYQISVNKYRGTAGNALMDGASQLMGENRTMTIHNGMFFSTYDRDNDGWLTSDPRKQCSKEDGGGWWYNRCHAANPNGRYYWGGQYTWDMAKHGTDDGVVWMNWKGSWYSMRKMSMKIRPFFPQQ
CAL PDZ FP-2: blocks peptide binding to the human CAL PDZ domain | Q9HD26 | inhibition, % at 24.9 µM | purified CAL PDZ, TMR-peptide fluorescence polarization, 1 h | AID 602252 | hit rate 0.92% among 300,000;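 active = mean inhibition of at least 30% with at least half of replicates also reaching 30%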;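 also: 0% = DMSO neutral control and 100% = excess unlabeled competitor peptide PRC23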
DDE Tn7 FP inh: disrupts Tn7 cyclic peptide binding to fibrin D-Dimer-E complex; FP displacement of FITC-Tn7 peptide from fibrin DD(E); 0% = median of compound wells per plate; inhibition, % at 8.3 µM; hit rate 0.13% among 370,000; AID 720508;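 active = inhibition above the mean of compounds falling within the control limits plus 3 SD of them, cut at about 14% in these data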;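 also: 0% = plate median of compound wells and 100% = 10 µM Aha-Tn7 peptide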
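Also added: labelled Tn7 tracer, 0.1 µM; Assay system: human fibrin DD(E) protein; Amount: 2 µM fibrin DD(E); Schedule: 10 min compound pre-incubation, 3 h probe incubation at room temperature; Repeats: one replicate per compound; Read-out basis: percent inhibition; Measured by: fluorescence polarization of the labelled Tn7 tracer.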
Tn6 DDE ctr: counter-screen for inhibitors of Tn6 peptide binding to fibrin DD(E) | shares compounds with DDE Tn6 FP inh | TRITC-Tn6 fluorescence polarization displacement; 0% = median of compound wells, not DMSO | inhibition, % at 8.3 µM | hit rate 2% among 680;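 active = inhibition above the mean of test compounds lying between the control limits plus 3 SD of those, cut at about 14% in these data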;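 also: 0% = median of compound wells and 100% = wells with Aha-Tn7 blocking peptide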
Tn6 DDE conf: DD(E)-Tn6 binding inhibition, FP confirmation; shares compounds with DDE Tn6 FP inh; FP displacement of TRITC-Tn6 peptide from DD(E); 0% = per-plate median of test wells; inhibition, % at 8.3 µM; hit rate 10% among 680; AID 720631;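 active = inhibition above the mean of compounds lying within the control limits plus 3 SD, cut at about 16% in these data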;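 also: 100% = high control wells holding a competing inhibitor peptide at 10 µM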
An asterisk follows results filed as active; . = no result given.

SMILES	CAL PDZ FP-1	Arrestin-AP2 inh	DDE Tn6 FP inh	CAL PDZ FP-2	DDE Tn7 FP inh	Tn6 DDE ctr	Tn6 DDE conf
Cc1ccc(Cn2ccsc2=NC(=O)COC(=O)c2ccc(NC(=O)CC#N)cc2)cc1	-1	15	16*	.	-4	-2	-16
COc1ccc(S(=O)(=O)NCc2ccc3c(c2)cc(C)n3C)cc1	0	23	51*	.	0	-4	-7
COC(=O)c1ccc2c(c1)C(C)(C)C(/C=C/c1ccc(OC)c(OC)c1OC)=[N+]2C	0	6	129*	-4	-29	-11	-17
O=S(=O)(NCC(c1cccnc1)N1CCN(c2ccc(F)cc2)CC1)c1cc(F)ccc1F (stereo not given)	0	-6	12	-8	9	.	.
CCC(=O)Nc1ccc(NC(=O)CSc2nnc(-c3ccc(O)cc3)n2CC2CCCO2)cc1 (stereo not given)	1	35	20*	-1	1	1	1
Brc1ccc(-c2nn3c(-c4ccccc4)nnc3s2)cc1	.	.	3	.	2	.	.
CCCCNc1c2c3c(cccc3n(C)c1=O)C(=O)c1ccccc1-2	1	17	.	-2	.	.	.
Cc1ccc(NC(=O)COC(=O)c2ccc(NC(=O)CC#N)cc2)cc1S(=O)(=O)N1CCOCC1	-2	35	20*	.	2	-2	-7
CC(COc1ccccc1C#N)CN1CCC(C(O)(c2ccccc2)c2ccccc2)CC1 (stereo not given)	.	.	16*	.	8	1	2
CCOc1cc2[nH]c(=O)n(CCC(=O)NCCc3ccccc3)c(=O)c2cc1OCC	-1	24	-1	-5	3	.	.
Cc1ccc(S(=O)(=O)N2CCN(c3nc(C)c4c(c3C#N)CC(C)(C)OC4)CC2)cc1	-2	-14	16*	-1	1	0	-5
Cc1c(Cl)cn2c(=O)cc(CN3CCN(c4ccccc4)CC3)nc2c1Cl	-1	1	15*	1	6	6	2
O=C(COC(=O)/C=C/c1ccco1)Nc1ncc(C(F)(F)F)cc1Cl	-2	-3	16*	-2	1	-7	-7
COC(=O)c1ccc2c(c1)C(C)(C)C(/C=C/c1ccc(O)cc1)=[N+]2C	.	1	64*	-31	-28	-44	-25
CCN1C=C(C(=O)OC)C(c2cccc(OC)c2OC)C(C(=O)OC)=C1	0	-12	17*	-4	12	4	1
COc1ccc(Cl)cc1NC(=O)C1COc2ccccc2O1 (stereo not given)	-1	-12	-12	.	-3	.	.
CC(C)Cn1nc(NS(=O)(=O)c2cccc3nonc23)c2cc3ccccc3nc21	-1	2	-2	.	-2	.	.
COc1cccc(OC)c1C(=O)NC(=S)Nc1cc(-c2nc3ccccc3[nH]2)ccc1Cl	-5	10	55*	-2	3	1	13
CN1C(=O)C[C@@](C#N)(C(=O)N2CCCC2)[C@H]1c1ccccc1	.	.	0	.	7	.	.
CCOC(=O)CSc1nnc(-c2ccc(S(=O)(=O)N3CCOCC3)cc2)n1-c1ccccc1	-3	1	4	0	-2	.	.
Cc1ccc(NC(=O)/C=C/c2ccc([N+](=O)[O-])s2)cc1	0	21	18*	6	3	-4	-7
Cc1ccc(-c2nnc(SCc3ccccc3F)o2)cc1	-1	2	3	.	3	.	.
Cc1c(NC(=O)C2CCCN(S(=O)(=O)c3ccc(F)cc3)C2)c(=O)n(-c2ccccc2)n1C (stereo not given)	.	.	-3	.	7	.	.
CC(C)[C@H]1/C(=C/C2CC2)N2C(=O)C[C@@H](c3ccccc3)N=C2N1Cc1ccc2c(c1)OCO2	.	.	-7	.	-3	.	.
Cc1cc(C(=O)COc2ccccc2C(N)=O)c(C)n1C	-1	8	1	1	-4	.	.
SMILES	CAL PDZ FP-1	Arrestin-AP2 inh	DDE Tn6 FP inh	CAL PDZ FP-2	DDE Tn7 FP inh	Tn6 DDE ctr	Tn6 DDE conf
c1ccc(-c2ccc(C3CCCN3)cc2)cc1 (stereo not given)	0	24	16*	6	3	0	-2
C=CCn1c(CC#N)nnc1N1CCOCC1	-1	4	16*	0	5	3	1
CO[C@H]([C@H](C)/C=C/N(C)C=O)[C@@H](C)C(O)CC[C@H](C)[C@H](O)[C@H](C)[C@H]1OC(=O)/C=C/C(C)=C/C[C@H](O)C[C@@H]2C=CC[C@@H](C[C@H](OC)[C@@]3(CO3)[C@@H](OC)C[C@@H](OC)[C@@H]1C)O2 (stereo not given in full)	.	.	-5	.	-6	.	.
CN(C)N1C(N)=C(C#N)C(c2ccc3c(c2)OCO3)C2=C1CCCC2=O (stereo not given)	0	-9	15*	-9	6	0	-3
COc1ccc(S[C@]2(C(=O)N3CCOCC3)CC(=O)N(P(=O)(OC)OC)[C@@H]2c2ccc(OC)cc2)cc1	.	.	7	.	-1	.	.
COC(=O)[C@H](CC(C)C)N(Cc1cn(Cc2ccccc2)nn1)S(=O)(=O)c1ccc(F)cc1Br	.	.	13	.	9	.	.
Cc1c(N=Cc2c(O)n(C3CCCCC3)c(=O)[nH]c2=O)c(=O)n(-c2ccccc2)n1C	-1	24	6	-3	-3	.	.
CNC(=O)C[C@H]1CC[C@H]2[C@@H](COc3ccc(NC(=O)Nc4ccccc4)cc3C(=O)N2C)O1	.	.	1	.	-1	.	.
COc1ccc(CCC(=O)Nc2nc3c(s2)CN(C)CC3)cc1OC	-1	-8	83*	11	1	0	-3
C=CCN(CC#Cc1ccccc1)CC=C	.	.	-4	.	0	.	.
CN(Cc1cn(Cc2cccc(Cl)c2)nn1)C1CN(Cc2cn(Cc3cccc(Cl)c3)nn2)S(=O)(=O)C1 (stereo not given)	.	.	16*	.	2	-8	-8
CCOC(=O)c1ccccc1NC(=O)COC(=O)C1CC(=O)N(CCc2ccccc2)C1 (stereo not given)	-3	6	2	-3	-4	.	.
OCCC#Cc1ccc(CN2CCN(C3CCCCC3)C(CCO)C2)cc1 (stereo not given)	0	18	-12	5	-5	.	.
CC(Oc1ccc(F)cc1)C(O)CCN(C)C (stereo not given)	0	-6	24*	-4	0	-7	-8
CC1=[N+](C)c2ccc3ccccc3c2C1(C)C	-1	0	55*	-3	-2	-1	8
COc1ccc(S(=O)(=O)N(C)C[C@H]2Oc3ccc(NC(=O)Nc4ccc(C(F)(F)F)cc4)cc3C(=O)N([C@H](C)CO)C[C@@H]2C)cc1	-1	-5	81*	3	4	9	34*
CN1C(=O)[C@H]2[C@@H](c3ccc(C(F)(F)F)cc3)N[C@]3(CCCN(CC4CCCCC4)C3=O)[C@H]2C1=O	.	.	16*	.	1	4	3
Cc1cc2cc(CNC(=O)CC(C)C)ccc2n1C	-1	10	16*	-1	-2	-2	-13
COC[C@@H]1CCCN1c1cccc2c1S(=O)(=O)N(C1CC1)CC[C@@H](C)O2	.	.	5	.	4	.	.
